Results taken from ChEMBL document CHEMBL1133676, “Synthesis and hypolipidemic and antiplatelet activities of alpha-asarone isomers in humans (in vitro), mice (in vivo), and rats (in vivo)” (2000).

How the values were obtained:
Type in all cases: functional
Rattus norvegicus [1] = species on record: Rattus norvegicus; experiment: HDL (high density lipoproteins) cholesterol level in Wistar male rats
Procedure, shortened: (§1)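 Agents in oil (5 mL/kg) were given once daily by gastric intubation. Doses were 80 mg/kg for test agents and 150 mg/kg for the positive control; chow-fed and vehicle-oil groups served as controls. After a 16 h fast and ether anesthesia, ocular-puncture blood was drawn. Serum lipids were measured by kit spectrophotometry; Student's t-test, n = 9–10.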

Rattus norvegicus [2] = species on record: Rattus norvegicus; experiment: LDL (low density lipoproteins) cholesterol level in Wistar male rats
Procedure, shortened: (§2)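 Compounds in oil (5 mL/kg) were given by gastric intubation once daily, at 80 mg/kg or 150 mg/kg for clofibrate. Rats were then fasted 16 h […], and serum lipids were measured spectrophotometrically with kits; Student's t-test.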

Rattus norvegicus [3] = species on record: Rattus norvegicus; experiment: Cholesterol level in Wistar male rats; procedure, shortened: as §1
Rattus norvegicus [4] = species on record: Rattus norvegicus; experiment: Triglyceride level in Wistar male rats; procedure, shortened: as §1
Rattus norvegicus [5] = experiment: HDL (high density lipoproteins) cholesterol level in Wistar male rats at a dose of 80 mg/kg; procedure, shortened: as §1
Rattus norvegicus [6] = experiment: LDL (low density lipoproteins) cholesterol level in Wistar male rats at a dose of 80 mg/kg; procedure, shortened: as §2
Rattus norvegicus [7] = experiment: Total cholesterol level in Wistar male rats administered at a dose of 80 mg/kg; procedure, shortened: as §1
Rattus norvegicus [8] = experiment: Triglyceride level in Wistar male rats administered at a dose of 80 mg/kg; procedure, shortened: as §1
Homo sapiens [9] = species on record: Homo sapiens; experiment: In vitro inhibition of human platelet aggregation induced by 10 uM ADP after incubation at 100 uM
Procedure, shortened: (§3)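 Born turbidimetric assay in citrated platelet-rich plasma from healthy male volunteers, with platelet-poor plasma set as 100% transmission. Agents in 95% ethanol were preincubated with PRP for 2 min at 37 °C, stirred at 1000 rpm.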

Homo sapiens [10] = species on record: Homo sapiens; experiment: In vitro inhibition of human platelet aggregation induced by 10 uM ADP after incubation at 150 uM; procedure, shortened: as §3
Homo sapiens [11] = species on record: Homo sapiens; experiment: In vitro inhibition of human platelet aggregation induced by 10 uM ADP after incubation at 200 uM; procedure, shortened: as §3
Homo sapiens [12] = species on record: Homo sapiens; experiment: In vitro inhibition of human platelet aggregation induced by 10 uM ADP after incubation at 250 uM; procedure, shortened: as §3
Mus musculus [13] = experiment: Effect on acute pulmonary thromboembolism in mice at 25 mg/kg expressed as no. of killed or paralyzed to no. of tested observed after 10 min
Mus musculus [14] = experiment: Effect on acute pulmonary thromboembolism in mice at 25 mg/kg
Homo sapiens [15] = species on record: Homo sapiens; experiment: In vitro inhibition of human platelet aggregation induced by 10 uM ADP after incubation at 300 uM; procedure, shortened: as §3
Mus musculus [16] = experiment: Effect on acute pulmonary thromboembolism in mice at 100 mg/kg expressed as no. of killed or paralyzed to no. of tested observed after 10 min
Procedure, shortened: (§4)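 Male Swiss mice (29.4 ± 2.6 g) were given a single ip dose 1 h before a rapid tail-vein injection of collagen (25 μg/mouse) plus epinephrine (27 μg/mouse) in 0.154 M NaCl. Vehicles were miglyol 812 for asarones, or DMSO with Sörensen phosphate buffer pH 7.0 for ketorolac, at 0.1 mL/10 g. Death or paralysis was scored within 10 min; controls received vehicle only; χ² test.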

Mus musculus [17] = experiment: Effect on acute pulmonary thromboembolism in mice at 50 mg/kg expressed as no. of killed or paralyzed to no. of tested observed after 10 min; procedure, shortened: as §4
Mus musculus [18] = experiment: Effect on acute pulmonary thromboembolism in mice at 100 mg/kg
Procedure, shortened: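 Male Swiss mice (29.4 ± 2.6 g) received a single ip dose 1 h before a rapid tail-vein injection of collagen (25 μg/mouse) plus epinephrine (27 μg/mouse) in 0.154 M NaCl. Asarones were given in miglyol 812, and ketorolac in DMSO/Sörensen phosphate buffer pH 7.0, at 0.1 mL/10 g. Death or paralysis was scored within 10 min and reported as % protected versus vehicle controls; χ² test.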

Mus musculus [19] = experiment: Effect on acute pulmonary thromboembolism in mice at 50 mg/kg; procedure, shortened: as §4
Rattus norvegicus [20] = experiment: Total cholesterol level in Wistar male rats at a dose of 80 mg/kg; procedure, shortened: as §2
Rattus norvegicus [21] = experiment: Triglyceride level in Wistar male rats at a dose of 80 mg/kg; procedure, shortened: as §2
Rattus norvegicus [22] = experiment: HDL (high density lipoproteins) cholesterol level in Wistar male rats at 150 mg/kg; procedure, shortened: as §1
Rattus norvegicus [23] = experiment: LDL (low density lipoproteins) cholesterol level in Wistar male rats at 150 mg/kg; procedure, shortened: as §2
Rattus norvegicus [24] = experiment: Triglyceride level in Wistar male rats at a dose of 150 mg/kg; procedure, shortened: as §1
Rattus norvegicus [25] = experiment: Total cholesterol level in Wistar male rats at a dose of 150 mg/kg; procedure, shortened: as §1

Compound	HDL cholesterol (Rattus norvegicus [5]) [mg/dL]	LDL cholesterol (Rattus norvegicus [6]) [mg/dL]	Total cholesterol (Rattus norvegicus [7]) [mg/dL]	Triglyceride level (Rattus norvegicus [8]) [mg/dL]	No. of killed or paralyzed (Mus musculus [16])	Protected (Mus musculus [18]) [%]	also measured
CC(C)CCC[C@@H](C)[C@H]1CC[C@H]2[C@@H]3CC=C4C[C@@H](O)CC[C@]4(C)[C@H]3CC[C@]12C [CHOLESTEROL]							HDL cholesterol (Rattus norvegicus [1]): 29 mg/dL; LDL cholesterol (Rattus norvegicus [2]): 43.2 mg/dL; Total cholesterol (Rattus norvegicus [3]): 111 mg/dL; Triglyceride level (Rattus norvegicus [4]): 125 mg/dL
C/C=C/c1cc(OC)cc(OC)c1OC.CC(C)CCC[C@@H](C)[C@H]1CC[C@H]2[C@@H]3CC=C4C[C@@H](O)CC[C@]4(C)[C@H]3CC[C@]12C	39.2	35.8	97.9	140			
CC(=O)Oc1ccccc1C(=O)O [ASPIRIN]							Inhibition (Homo sapiens [9]): 31.2%; Inhibition (Homo sapiens [10]): 37.1%; Inhibition (Homo sapiens [11]): 48.5%; Inhibition (Homo sapiens [12]): 56.4%; No. of killed or paralyzed (Mus musculus [13]): 28; Protected (Mus musculus [14]): 45%
C/C=C/c1cc(OC)c(OC)c(OC)c1.CC(C)CCC[C@@H](C)[C@H]1CC[C@H]2[C@@H]3CC=C4C[C@@H](O)CC[C@]4(C)[C@H]3CC[C@]12C	45.3	19.8	93.4	136			
C/C=C/c1c(OC)ccc(OC)c1OC.CC(C)CCC[C@@H](C)[C@H]1CC[C@H]2[C@@H]3CC=C4C[C@@H](O)CC[C@]4(C)[C@H]3CC[C@]12C	30.2	48.2	115	162			
C/C=C/c1cc(OC)c(OC)cc1OC [TRANS-ASARONE]					10	44	Inhibition (Homo sapiens [9]): 4%; Inhibition (Homo sapiens [10]): 14.7%; Inhibition (Homo sapiens [11]): 40.3%; Inhibition (Homo sapiens [12]): 30.3%; Inhibition (Homo sapiens [15]): 47%; No. of killed or paralyzed (Mus musculus [17]): 13; Protected (Mus musculus [19]): 0%
C/C=C/c1ccc(OC)c(OC)c1OC					14	0	
C/C=C/c1cc(OC)c(OC)c(OC)c1					17	19	
C/C=C/c1cc(OC)c(OC)cc1OC.CC(C)CCC[C@@H](C)[C@H]1CC[C@H]2[C@@H]3CC=C4C[C@@H](O)CC[C@]4(C)[C@H]3CC[C@]12C [ALPHAASARONE AND CHOLESTEROL]	45.5	24.4					Total cholesterol (Rattus norvegicus [20]): 113.6 mg/kg; Triglyceride level (Rattus norvegicus [21]): 219.3
C/C=C/c1cc(OC)cc(OC)c1OC					12	52	Inhibition (Homo sapiens [9]): 13%; Inhibition (Homo sapiens [10]): 25.4%; Inhibition (Homo sapiens [11]): 35.4%; Inhibition (Homo sapiens [12]): 38.3%; Inhibition (Homo sapiens [15]): 38.3%
O=C(c1ccccc1)c1ccc2n1CCC2C(=O)O (configuration not stated) [KETOROLAC]					16	33	
C/C=C/c1c(OC)cc(OC)cc1OC					30	25	Inhibition (Homo sapiens [9]): 15.9%; Inhibition (Homo sapiens [10]): 19%; Inhibition (Homo sapiens [11]): 31%; Inhibition (Homo sapiens [12]): 7.5%; Inhibition (Homo sapiens [15]): 17.5%
C/C=C/c1c(OC)cc(OC)cc1OC.CC(C)CCC[C@@H](C)[C@H]1CC[C@H]2[C@@H]3CC=C4C[C@@H](O)CC[C@]4(C)[C@H]3CC[C@]12C	37.9	36.9	98.1	116			
C/C=C/c1ccc(OC)c(OC)c1OC.CC(C)CCC[C@@H](C)[C@H]1CC[C@H]2[C@@H]3CC=C4C[C@@H](O)CC[C@]4(C)[C@H]3CC[C@]12C	42.8	30.1	96.6	125			
CC(C)CCC[C@@H](C)[C@H]1CC[C@H]2[C@@H]3CC=C4C[C@@H](O)CC[C@]4(C)[C@H]3CC[C@]12C.CCOC(=O)C(C)(C)Oc1ccc(Cl)cc1 [CLOFIBRATE + CHOLESTEROL]							HDL cholesterol (Rattus norvegicus [22]): 22.1 mg/dL; LDL cholesterol (Rattus norvegicus [23]): 46.1 mg/dL; Triglyceride level (Rattus norvegicus [24]): 91.6 mg/dL; Total cholesterol (Rattus norvegicus [25]): 85.8 mg/dL
